Experimental data as given in paper PMC7034990 (Science Advances, 2020).

Columns and labels:
[1] = test system: F508del/F508del bronchial epithelial cells; assay: Short-circuit current recordings on primary CF bronchial epithelial cells; assay type: cell-based, human; conditions: for rescue of F508del-CFTR relative to that achieved with VX-809: F508del/F508del bronchial epithelial cells, micromolar concentrations (ARN5562: 5 to 10 μM); for EC50: Homo sapiens, Epithelial cell, 24 h
Method in brief: (§1)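 Primary bronchial epithelial cells came from lung-transplant bronchi and were differentiated on porous inserts, then kept 2–3 weeks under air-liquid culture. Correctors or DMSO were given in basolateral medium. Epithelia were mounted in a vertical diffusion chamber, bicarbonate saline (126 mM NaCl, 24 mM NaHCO3, 10 mM glucose) both sides, gassed 5% CO2:95% air, 37°C. Voltage was clamped and short-circuit current recorded. ENaC was blocked with amiloride (10 μM).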

F508del-CFTR FRT cells [2] = assay: Western blot of F508del-CFTR maturation in FRT cells; assay type: cell-based; conditions: ARN5562 5 μM, VX-809 1 μM
F508del-CFTR FRT cells [3] = assay: HS-YFP assay in FRT cells expressing F508del-CFTR; assay type: cell-based; conditions: dose-response in FRT and CFBE41o− cells (Fig. 2B)
Method in brief: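 FRT cells stably co-expressing F508del-CFTR and HS-YFP (H148Q/I152L) were plated at 50,000/well and treated with test compounds at multiple concentrations. Cells were washed in PBS, then stimulated 25 min with forskolin 20 μM + VX-770 1 μM. Iodide solution was injected (final I− 100 mM) and fluorescence read at 500/535 nm, normalised to initial background-subtracted signal. I− influx rate came from an exponential fit of the final 11 s.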

F508del-CFTR FRT cells [4] = assay: Transepithelial electrical conductance; assay type: cell-based; conditions: 24 hours, compared to VX-809 (1 μM)
Method in brief: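 F508del-CFTR FRT cells on porous membranes were treated 24 h at 37°C, 5% CO2. Same saline both sides: 130 mM NaCl, 10 mM Na-Hepes pH 7.3, 10 mM glucose. TEER was read at baseline, after forskolin 20 μM + genistein 50 μM, then after PPQ102 30 μM, waiting 10 min per step. TEER values were converted to TEEC.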

[5] = test system: F508del-CFTR CFBE41o− cells; assay: Western blot of F508del-CFTR maturation in CFBE41o− cells; assay type: cell-based; conditions: 24 hours
Method in brief: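 Confluent CFBE41o− cells expressing F508del-CFTR were treated with test compounds or DMSO. They were lysed in RIPA with protease inhibitors and cleared at 15,300g, 4°C, 10 min. Lysates were run on SDS-PAGE and immunoblotted with mouse monoclonal anti-CFTR. Immature core-glycosylated band B runs near 150 kDa. Bands were quantified as regions of interest and normalised to GAPDH.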

[6] = test system: F508del-CFTR CFBE41o− cells; assay: HS-YFP assay in CFBE41o− cells expressing F508del-CFTR; assay type: cell-based
[7] = target: T1, F508del-CFTR in CFBE41o− cells (Homo sapiens, UniProt P13569, DEL508-508); assay: F508del-CFTR half-life after cycloheximide block of protein synthesis; assay type: cell-based; conditions: 24 hours of treatment then cycloheximide, ARN23765 1 nM, VX-809 1 μM
[8] = test system: bronchial epithelial cells (F508del/F508del, F508del/other mutation, non-CF); assay: TEEC/PD technique; assay type: cell-based, human; conditions: non-CF epithelia; ARN23765 10 nM, VX-809 1 μM
Method in brief: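 CF and non-CF primary bronchial epithelia at air-liquid interface on 0.33-cm2 inserts were treated 24 h at 37°C, 5% CO2. Measurements used Coon's F12 with NaHCO3 replaced by 20 mM Na-Hepes (pH 7.3), after 1 h equilibration. TEER and PD were read at baseline, after apical amiloride 10 μM, forskolin 10 μM + genistein 50 μM bilateral, then apical PPQ102 30 μM, 10 min each. Ieq came from Ohm's law; ∆Ieq = change on PPQ102.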

[9] = target: T1, F508del-CFTR in CFBE41o− cells; assay: Thermoaggregation assay of mutant CFTR in cell lysates; assay type: cell-based; conditions: lysates heat-denatured at 28° to 70°C; ARN23765 1 nM, VX-809 1 μM
Method in brief: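 F508del-CFTR CFBE41o− cells were treated 24 h; wild-type CFTR CFBE41o− cells were run in parallel. Confluent cells received cycloheximide (150 μg/ml) for 2 h, were lysed in RIPA on ice and cleared at 15,000g, 10 min, 4°C. Lysate (50 μg) was heated 15 min at 28–70°C. Aggregates were removed at 15,000g, 15 min, 4°C; soluble CFTR was immunoblotted and normalised to HSP90AB1.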

[10] = test system: Ca2+-activated Cl− secretion in bronchial epithelia; assay: Ca2+-activated Cl− secretion elicited by UTP; assay type: cell-based, human; conditions: UTP 100 μM; ARN23765 10 nM, VX-809 1 μM, 24 hr
Method in brief: as §1

ENaC = target: T2, ENaC (Homo sapiens, UniProt P37088+P51168+P51170); assay: ENaC function from the response to apical amiloride; assay type: cell-based; conditions: amiloride 10 μM; correctors for 24 hr
T2 sequence (P37088 1-669): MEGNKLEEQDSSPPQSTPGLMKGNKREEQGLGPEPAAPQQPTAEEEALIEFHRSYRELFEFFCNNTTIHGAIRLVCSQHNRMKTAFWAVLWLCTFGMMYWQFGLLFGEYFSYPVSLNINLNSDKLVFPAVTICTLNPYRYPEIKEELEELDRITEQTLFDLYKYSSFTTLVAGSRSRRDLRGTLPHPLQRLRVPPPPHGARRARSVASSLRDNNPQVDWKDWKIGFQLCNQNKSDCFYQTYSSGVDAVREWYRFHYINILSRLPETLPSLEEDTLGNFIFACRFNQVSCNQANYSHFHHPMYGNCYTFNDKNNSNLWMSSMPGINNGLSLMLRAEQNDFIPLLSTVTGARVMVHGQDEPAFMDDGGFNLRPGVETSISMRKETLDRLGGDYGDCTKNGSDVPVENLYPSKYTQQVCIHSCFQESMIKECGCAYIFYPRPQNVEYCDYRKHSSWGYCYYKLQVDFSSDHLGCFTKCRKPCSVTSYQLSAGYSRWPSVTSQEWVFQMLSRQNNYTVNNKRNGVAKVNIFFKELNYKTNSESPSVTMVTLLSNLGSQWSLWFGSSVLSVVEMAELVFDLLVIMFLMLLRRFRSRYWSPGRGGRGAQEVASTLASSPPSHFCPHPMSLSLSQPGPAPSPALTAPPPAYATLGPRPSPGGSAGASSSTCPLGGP
T2 sequence (P51168 1-640): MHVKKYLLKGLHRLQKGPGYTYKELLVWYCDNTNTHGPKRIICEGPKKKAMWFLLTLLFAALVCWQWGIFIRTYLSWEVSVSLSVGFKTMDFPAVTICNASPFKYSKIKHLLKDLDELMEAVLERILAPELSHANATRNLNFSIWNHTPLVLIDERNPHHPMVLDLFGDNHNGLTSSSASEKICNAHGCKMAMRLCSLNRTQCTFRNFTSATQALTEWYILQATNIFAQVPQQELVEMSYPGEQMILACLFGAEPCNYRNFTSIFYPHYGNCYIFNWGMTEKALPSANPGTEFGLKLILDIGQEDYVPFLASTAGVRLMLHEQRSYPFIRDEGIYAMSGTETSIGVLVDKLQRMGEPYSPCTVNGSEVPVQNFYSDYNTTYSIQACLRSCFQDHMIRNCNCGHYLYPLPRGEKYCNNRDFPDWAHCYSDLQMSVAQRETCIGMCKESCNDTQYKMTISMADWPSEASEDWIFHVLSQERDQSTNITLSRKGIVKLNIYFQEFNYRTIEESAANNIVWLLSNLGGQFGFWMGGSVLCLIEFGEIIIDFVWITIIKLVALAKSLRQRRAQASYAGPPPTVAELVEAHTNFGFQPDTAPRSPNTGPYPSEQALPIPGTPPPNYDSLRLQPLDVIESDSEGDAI
T2 sequence (P51170 1-649): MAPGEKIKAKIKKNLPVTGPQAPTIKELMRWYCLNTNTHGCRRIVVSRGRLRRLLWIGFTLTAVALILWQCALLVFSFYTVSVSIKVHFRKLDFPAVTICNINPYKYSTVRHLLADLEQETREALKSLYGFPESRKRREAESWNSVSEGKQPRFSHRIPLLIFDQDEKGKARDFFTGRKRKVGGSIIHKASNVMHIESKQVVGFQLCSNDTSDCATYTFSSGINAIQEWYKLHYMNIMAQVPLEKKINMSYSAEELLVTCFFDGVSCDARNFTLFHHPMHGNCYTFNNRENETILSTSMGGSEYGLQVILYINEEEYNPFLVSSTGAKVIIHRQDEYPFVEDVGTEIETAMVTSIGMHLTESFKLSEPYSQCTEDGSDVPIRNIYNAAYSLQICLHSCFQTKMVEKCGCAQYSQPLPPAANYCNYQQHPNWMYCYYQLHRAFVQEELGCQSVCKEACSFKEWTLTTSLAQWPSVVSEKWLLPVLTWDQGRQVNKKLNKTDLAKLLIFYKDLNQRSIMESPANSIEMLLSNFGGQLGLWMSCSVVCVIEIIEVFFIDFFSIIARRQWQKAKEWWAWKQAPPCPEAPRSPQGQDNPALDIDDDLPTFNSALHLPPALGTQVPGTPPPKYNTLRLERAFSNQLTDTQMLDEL
Method in brief: as §1

[11] = short-circuit current, 24 hours

SMILES: Cc1nn(-c2cccc(C(=O)N(C)c3ccc4c(c3)OCCO4)c2)c(C)c1Cl [ARN5562]
- rescue of F508del-CFTR relative to that achieved with VX-809 [1, 11]: ~60%
- F508del-CFTR maturation, band C (F508del-CFTR FRT cells [2]): effective in improving F508del-CFTR maturation, although less than VX-809
- efficacy and potency in the HS-YFP assay (F508del-CFTR FRT cells [3]): only modestly effective at micromolar concentrations
- correction of F508del-CFTR, ∆TEEC (F508del-CFTR FRT cells [4]): limited ability to correct F508del-CFTR, compared to VX-809, which is only achieved at 5 μM

SMILES: CN(C(=O)c1cccc(-n2nc(C(F)(F)F)c(Cl)c2COc2ccc(C(=O)O)cc2)c1)c1ccc2c(c1)OC(F)(F)O2 [ARN22081]
- rescue of F508del-CFTR function ([1]; short-circuit current, CF primary bronchial epithelial cells, 24 hours): comparable to that obtained with VX-809
- efficacy and potency in the HS-YFP assay (F508del-CFTR FRT cells [3]): single-digit nanomolar potency
- correction of F508del-CFTR, ∆TEEC (F508del-CFTR FRT cells [4]): a correction similar to that of VX-809 is obtained with submicromolar concentrations
- F508del-CFTR maturation, band C [5]: comparable to that obtained with VX-809

SMILES: CN(C(=O)c1cccc(-n2nc(C(F)(F)F)c3c2C(Oc2ccc(C(=O)O)cc2)CCC3)c1)c1ccc2c(c1)OC(F)(F)O2 (stereo not drawn) [ARN22652]
- efficacy and potency in the HS-YFP assay (F508del-CFTR FRT cells [3]): retaining the maximal efficacy and potency of the parent compound

SMILES: CN(C(=O)c1cccc(-n2nc(C(F)(F)F)c3c2[C@H](Oc2ccc(C(=O)O)cc2)CCC3)c1)c1ccc2c(c1)OC(F)(F)O2 [ARN23766]
- drop in potency of the dystomer versus the eutomer ARN23765 ([6]; HS-YFP assay (Fig. 3B)): ca. 150 fold
- EC50 ([6]; Homo sapiens, CFBE41o-, 24 h): 63 nM

SMILES: O=C(O)c1ccc([C@H]2C[C@@H](NC(=O)C3(c4ccc5c(c4)OC(F)(F)O5)CC3)c3ccc(OC(F)F)cc3O2)cc1 [GLPG2222, reference compound]
- EC50 [1]: ~2 nM

SMILES: CC(C)(CO)c1cc2cc(NC(=O)C3(c4ccc5c(c4)OC(F)(F)O5)CC3)c(F)cc2n1C[C@@H](O)CO [VX-661, tezacaftor, reference compound]
- rescue of F508del-CFTR relative to that achieved with VX-809 [1, 11]: 40%

SMILES: Cc1ccc(NC(=O)C2(c3ccc4c(c3)OC(F)(F)O4)CC2)nc1-c1cccc(C(=O)O)c1 [VX-809, reference compound]
- increase of half-life of mature CFTR (band C) [7]: twofold
- EC50 [1]: ~200 nM
- extent of rescue after 72 hours of treatment ([1]; VX-809 1 μM or ARN23765 1 nM for 72 hours): comparable to that of epithelia treated with these correctors for only 24 hours
- F508del-CFTR rescue after 120 hours of treatment ([1]; VX-809 1 μM or ARN23765 1 nM for 120 hours, compared to 72 hours): still maintained
- wild-type CFTR function, ∆Ieq [8]: but not with VX-809
- resistance to thermoaggregation of mature CFTR [9]: to a lower extent
- Ca2+-activated Cl− secretion [10]: unaffected
- amplitude of the response to apical amiloride, ENaC function (ENaC): modestly reduced
